Published values pooled from the literature.
Compare with care: the assays were run in different laboratories.
Target: Phosphatidylinositol 4,5-bisphosphate 3-kinase catalytic subunit delta isoform (PIK3CD, Homo sapiens, UniProt O00329)
Residues used in one study (O00329 1-1044): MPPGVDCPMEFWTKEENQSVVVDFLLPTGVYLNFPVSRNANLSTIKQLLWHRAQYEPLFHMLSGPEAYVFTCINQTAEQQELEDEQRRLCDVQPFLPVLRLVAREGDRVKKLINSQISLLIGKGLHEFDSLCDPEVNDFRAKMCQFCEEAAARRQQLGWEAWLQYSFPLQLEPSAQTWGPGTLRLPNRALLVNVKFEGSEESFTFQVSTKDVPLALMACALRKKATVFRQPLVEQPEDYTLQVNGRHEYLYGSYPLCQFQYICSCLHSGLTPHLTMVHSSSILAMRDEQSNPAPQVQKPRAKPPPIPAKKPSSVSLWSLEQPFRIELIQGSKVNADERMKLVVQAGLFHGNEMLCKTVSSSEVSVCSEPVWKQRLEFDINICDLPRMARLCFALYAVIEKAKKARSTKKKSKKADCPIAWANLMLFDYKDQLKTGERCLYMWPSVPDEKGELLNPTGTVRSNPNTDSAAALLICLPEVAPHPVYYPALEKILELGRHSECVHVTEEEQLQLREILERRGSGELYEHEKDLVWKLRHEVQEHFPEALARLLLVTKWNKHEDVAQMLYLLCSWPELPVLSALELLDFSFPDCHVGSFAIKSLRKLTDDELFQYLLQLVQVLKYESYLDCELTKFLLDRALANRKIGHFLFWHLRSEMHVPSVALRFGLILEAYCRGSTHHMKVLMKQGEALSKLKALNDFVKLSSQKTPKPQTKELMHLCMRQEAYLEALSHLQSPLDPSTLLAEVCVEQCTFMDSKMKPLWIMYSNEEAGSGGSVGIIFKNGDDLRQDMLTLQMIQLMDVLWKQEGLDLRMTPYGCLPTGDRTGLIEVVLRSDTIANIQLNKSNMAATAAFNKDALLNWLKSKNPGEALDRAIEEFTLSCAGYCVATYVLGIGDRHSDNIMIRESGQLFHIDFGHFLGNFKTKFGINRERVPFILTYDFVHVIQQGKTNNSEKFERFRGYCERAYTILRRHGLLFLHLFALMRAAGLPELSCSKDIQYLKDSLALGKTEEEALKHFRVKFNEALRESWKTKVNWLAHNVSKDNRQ

Compound	read-out	mode	technique	tested at	endpoint	result
CC(C)CCn1c(SCC(=O)Nc2ccccc2C(F)(F)F)nc2nccnc2c1=O	enzyme activity	inhibitor		10 µM	inhibition	< 20%
CS(=O)(=O)Nc1cc(-c2ccc3ncnc(Nc4ccc(F)c(Cl)c4)c3c2)cnc1Cl	enzyme activity	inhibitor	FRET	10 µM	inhibition	90 to 100%
CN(CCCC(F)(F)F)c1nccc(-c2cnn3ncccc23)n1	binding			1 µM	remaining binding	100%
CO[C@@H](C)c1c(Nc2ccc([C@@H](N(C)C(=O)C3CCS(=O)(=O)CC3)C(F)(F)F)cc2)cnc2cc(Cl)nn12	cell-free assay		competition with immobilised ligand	1 µM	remaining binding	87%
O=C(CSc1nc2nccnc2c(=O)n1CCc1ccccc1)Nc1ccccc1	enzyme activity	inhibitor		10 µM	inhibition	< 20%
Cc1ccc(C(=O)Nc2ccc(CN3CCN(C)CC3)c(C(F)(F)F)c2)cc1C#Cc1cnc2cccnn12	enzyme activity	inhibitor		23.5 nM	remaining activity	83%
Nc1ncnc2occ(-c3ccc(NC(=O)Nc4cc(C(F)(F)F)ccc4F)cc3)c12	cell-free assay	inhibitor		20 µM	remaining signal	69%
Cc1ccc(C(=O)NCc2ccsc2)cc1C#Cc1cn(C(C)C)c2ncnc(N)c12	enzyme activity	inhibitor		1 µM	activity vs control	98%
CC(C)(O)c1cncc(-c2nc3ccc(F)cc3n2C2CC2)c1	cell-free assay		competition with immobilised ligand	1 µM	remaining binding	100%
